Reference: ChEMBL document CHEMBL4823247, “Natural Isoflavones and Semisynthetic Derivatives as Pancreatic Lipase Inhibitors” (J Nat Prod, 2021)
pIC50: −log10 of the molar value.

Test: Inhibition of pig pancreatic lipase type 2 using p-nitrophenyl butyrate as substrate preincubated with enzyme for 10 mins followed by susbtrate addition and measured after 30 mins by spectrophotometric analysis
Design: species or system Sus scrofa
Method in brief: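 PL (300 U/mL stock, in 50 mM phosphate buffer pH 7.2) was preincubated with compound aliquots (MeOH or MeOH:DMSO 95:5 stocks) for 10 min at 37 °C. p-Nitrophenyl butyrate (3.2 mM stock) was then added and incubated 30 min at 37 °C with shaking, read at 405 nm. Five concentrations per compound, in triplicate. % inhibition was taken from absorbance vs no-compound control, and IC50 by regression.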

Structure (SMILES) | pIC50
COc1ccc2c(=O)c(-c3ccc(OC)c(OC)c3)coc2c1 | 3.44
CC(=O)Oc1ccc2c(=O)c(-c3ccc(OC(C)=O)c(OC(C)=O)c3)coc2c1 | 3.91
COc1ccc(-c2coc3c(Br)c(O)ccc3c2=O)cc1Br | 4.00
COc1ccc(-c2coc3c(O)c(O)ccc3c2=O)cc1 | 4.03

Further compounds by rising pIC50, results first:

pIC50 | Structure (SMILES)
4.04 | Cc1cc(O)cc2occ(-c3ccc(O)c(O)c3)c(=O)c12
6.22 | CCCCCCCCCCC[C@@H](C[C@@H]1OC(=O)[C@H]1CCCCCC)OC(=O)[C@H](CC(C)C)NC=O [ORLISTAT]
